In ChEMBL document CHEMBL4049410, “Novel benzimidazolyl tetrahydroprotoberberines: Design, synthesis, antimicrobial evaluation and multi-targeting exploration” (2017):
Converted amounts (≈) assume the structure as drawn.

Key:
Staphylococcus aureus [1] = assay: Antibacterial activity against methicillin-resistant Staphylococcus aureus N315 after 24 hrs by two-fold serial dilution assay; format: functional
Bacillus subtilis = assay: Antibacterial activity against Bacillus subtilis after 24 hrs by two-fold serial dilution assay; format: functional
How it was run: (§1)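 Twofold serial broth dilution following NCCLS guidance, with Chloromycin, Norfloxacin and Fluconazole as positive controls. MIC in μM is the lowest concentration giving complete inhibition of visible bacterial or fungal growth.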

Micrococcus luteus = assay: Antibacterial activity against Micrococcus luteus ATCC 4698 after 24 hrs by two-fold serial dilution assay; format: functional, NCTC 2665; how it was run: as §1
Staphylococcus aureus [2] = assay: Antibacterial activity against Staphylococcus aureus ATCC 25923 after 24 hrs by two-fold serial dilution assay; format: functional; how it was run: as §1
Escherichia coli [3] = assay: Antibacterial activity against Escherichia coli JM109 after 24 hrs by two-fold serial dilution assay; format: functional; how it was run: as §1
Escherichia coli [4] = assay: Antibacterial activity against Escherichia coli DH52 after 24 hrs by two-fold serial dilution assay; format: functional; how it was run: as §1
Shigella dysenteriae = assay: Antibacterial activity against Shigella dysenteriae after 24 hrs by two-fold serial dilution assay; format: functional
Pseudomonas aeruginosa = assay: Antibacterial activity against Pseudomonas aeruginosa after 24 hrs by two-fold serial dilution assay; format: functional; how it was run: as §1
Salmonella typhi = assay: Antibacterial activity against Bacillus typhi after 24 hrs by two-fold serial dilution assay; format: functional, Salmonella enterica subsp. enterica serovar Typhi
Proteus vulgaris = assay: Antibacterial activity against Bacillus proteus ATCC 13315 after 24 hrs by two-fold serial dilution assay; format: functional; how it was run: as §1
Pichia norvegensis = assay: Antifungal activity against Candida mycoderma after 24 hrs by two-fold serial dilution assay; format: functional; how it was run: as §1
Cyberlindnera jadinii = assay: Antifungal activity against Candida utilis after 24 hrs by two-fold serial dilution assay; format: functional; how it was run: as §1
Saccharomyces cerevisiae = assay: Antifungal activity against Saccharomyces cerevisiae after 24 hrs by two-fold serial dilution assay; format: functional; how it was run: as §1
Aspergillus flavus = assay: Antifungal activity against Aspergillus flavus after 24 hrs by two-fold serial dilution assay; format: functional; how it was run: as §1
Candida albicans = assay: Antifungal activity against Candida albicans ATCC 76615 after 24 hrs by two-fold serial dilution assay; format: functional; how it was run: as §1
[5] = Staphylococcus aureus, N315, 24 h, read-out: MIC
[6] = Bacillus subtilis, 24 h, read-out: MIC
[7] = Micrococcus luteus, NCTC 2665, 24 h, read-out: MIC
[8] = Staphylococcus aureus, ATCC 25923, 24 h, read-out: MIC
[9] = Escherichia coli, JM109, 24 h, read-out: MIC
[10] = Escherichia coli, DH52, 24 h, read-out: MIC
[11] = Shigella dysenteriae, 24 h, read-out: MIC
[12] = Pseudomonas aeruginosa, 24 h, read-out: MIC
[13] = Salmonella enterica, 24 h, read-out: MIC
[14] = Proteus vulgaris, ATCC 13315, 24 h, read-out: MIC
[15] = Pichia norvegensis, 24 h, read-out: MIC
[16] = Williopsis jadinii, 24 h, read-out: MIC
[17] = Saccharomyces cerevisiae, 24 h, read-out: MIC
[18] = Aspergillus flavus, 24 h, read-out: MIC
[19] = Candida albicans, ATCC 76615, 24 h, read-out: MIC

SMILES | MIC (Staphylococcus aureus [1]; [5]) | MIC (Bacillus subtilis; [6]) | MIC (Micrococcus luteus; [7]) | MIC (Staphylococcus aureus [2]; [8]) | MIC (Escherichia coli [3]; [9]) | MIC (Escherichia coli [4]; [10]) | MIC (Shigella dysenteriae; [11]) | MIC (Pseudomonas aeruginosa; [12]) | MIC (Salmonella typhi; [13]) | MIC (Proteus vulgaris; [14]) | MIC (Pichia norvegensis; [15]) | MIC (Cyberlindnera jadinii; [16]) | MIC (Saccharomyces cerevisiae; [17]) | MIC (Aspergillus flavus; [18]) | MIC (Candida albicans; [19]) | further results
COc1ccc2cc3[n+](cc2c1OC)CCc1cc2c(cc1-3)OCO2 [BERBERINE] | 230 µM | 1150 µM | 1380 µM | 1380 µM | 1380 µM | 1150 µM | 1150 µM | 574 µM | 459 µM | 688 µM | 287 µM | 574 µM | 287 µM | 1150 µM | 918 µM | 
CCCCCCCCCCCCn1c(-c2cc(OC)c(O)c3c2CC2c4cc5c(cc4CCN2C3)OCO5)nc2ccccc21 (stereo unspecified) | 175 µM (≈ 107 µg/mL) | 35 µM (≈ 21.3 µg/mL) | 105 µM (≈ 64 µg/mL) | 26.2 µM (≈ 16 µg/mL) | 26.2 µM (≈ 16 µg/mL) | 87.5 µM (≈ 53.4 µg/mL) | 175 µM (≈ 107 µg/mL) | 17.5 µM (≈ 10.7 µg/mL) | 8.7 µM (≈ 5.31 µg/mL) | 5.5 µM (≈ 3.35 µg/mL) | 3.3 µM (≈ 2.01 µg/mL) | 17.5 µM (≈ 10.7 µg/mL) | 70 µM (≈ 42.7 µg/mL) | 43.8 µM (≈ 26.7 µg/mL) | 5.5 µM (≈ 3.35 µg/mL) | 
COc1cc(-c2nc3ccccc3[nH]2)c2c(c1O)CN1CCc3cc4c(cc3C1C2)OCO4 (stereo unspecified) | 121 µM (≈ 53.3 µg/mL) | 48.3 µM (≈ 21.3 µg/mL) | 242 µM (≈ 107 µg/mL) | 580 µM (≈ 256 µg/mL) | 60.4 µM (≈ 26.7 µg/mL) | 96.7 µM (≈ 42.7 µg/mL) | 96.7 µM (≈ 42.7 µg/mL) | 145 µM (≈ 64 µg/mL) | 48.3 µM (≈ 21.3 µg/mL) | 242 µM (≈ 107 µg/mL) | 60.4 µM (≈ 26.7 µg/mL) | 242 µM (≈ 107 µg/mL) | 48.3 µM (≈ 21.3 µg/mL) | 72.5 µM (≈ 32 µg/mL) | 483 µM (≈ 213 µg/mL) | 
COc1cc(-c2nc3ccccc3n2CCCCCCn2c3ccccc3c3ccccc32)c2c(c1O)CN1CCc3cc4c(cc3C1C2)OCO4.Cl (stereo unspecified) |  |  |  |  |  |  |  |  |  |  |  |  |  |  |  | MIC (Staphylococcus aureus [1]): 586.7 µM; MIC (Bacillus subtilis): 704 µM; MIC (Micrococcus luteus): 293.3 µM; MIC (Staphylococcus aureus [2]): 146.7 µM; MIC (Escherichia coli [3]): 469.3 µM; MIC (Escherichia coli [4]): 88 µM; MIC (Shigella dysenteriae): 146.7 µM; MIC (Pseudomonas aeruginosa): 469.3 µM; MIC (Salmonella typhi): 73.3 µM; MIC (Proteus vulgaris): 88 µM; MIC (Pichia norvegensis): 352 µM; MIC (Cyberlindnera jadinii): 469.3 µM; MIC (Saccharomyces cerevisiae): 469.3 µM; MIC (Aspergillus flavus): 293.3 µM; MIC (Candida albicans): 176 µM
COc1cc(-c2nc3ccccc3n2Cc2cccc(F)c2)c2c(c1O)CN1CCc3cc4c(cc3C1C2)OCO4.Cl (stereo unspecified) |  |  |  |  |  |  |  |  |  |  |  |  |  |  |  | MIC (Bacillus subtilis): 88.5 µM; MIC (Micrococcus luteus): 70.8 µM; MIC (Staphylococcus aureus [2]): 70.8 µM; MIC (Escherichia coli [3]): 70.8 µM; MIC (Escherichia coli [4]): 141.6 µM; MIC (Pseudomonas aeruginosa): 212.4 µM; MIC (Proteus vulgaris): 88.5 µM; MIC (Pichia norvegensis): 70.8 µM; MIC (Cyberlindnera jadinii): 106.2 µM; MIC (Saccharomyces cerevisiae): 35.4 µM; MIC (Aspergillus flavus): 88.5 µM; MIC (Candida albicans): 70.8 µM
CCn1cc(C(=O)O)c(=O)c2cc(F)c(N3CCNCC3)cc21 [NORFLOXACIN] | 25.1 µM (≈ 8.02 µg/mL) | 3.1 µM (≈ 0.99 µg/mL) | 4.2 µM (≈ 1.34 µg/mL) | 1.1 µM (≈ 0.351 µg/mL) | 50.1 µM (≈ 16 µg/mL) | 50.1 µM (≈ 16 µg/mL) | 5.3 µM (≈ 1.69 µg/mL) | 41.8 µM (≈ 13.3 µg/mL) | 10.4 µM (≈ 3.32 µg/mL) | 12.5 µM (≈ 3.99 µg/mL) |  |  |  |  |  | 
COc1cc(-c2nc3ccccc3n2Cc2ccc(Cl)cc2Cl)c2c(c1O)CN1CCc3cc4c(cc3C1C2)OCO4 (stereo unspecified) | 53.3 µM (≈ 32 µg/mL) | 11.1 µM (≈ 6.67 µg/mL) | 44.4 µM (≈ 26.7 µg/mL) | 22.2 µM (≈ 13.3 µg/mL) | 35.5 µM (≈ 21.3 µg/mL) | 107 µM (≈ 64 µg/mL) | 71.1 µM (≈ 42.7 µg/mL) | 88.8 µM (≈ 53.3 µg/mL) | 22.2 µM (≈ 13.3 µg/mL) | 17.7 µM (≈ 10.6 µg/mL) | 13.3 µM (≈ 7.99 µg/mL) | 22.2 µM (≈ 13.3 µg/mL) | 26.6 µM (≈ 16 µg/mL) | 71.1 µM (≈ 42.7 µg/mL) | 22.2 µM (≈ 13.3 µg/mL) | 
OC(Cn1cncn1)(Cn1cncn1)c1ccc(F)cc1F [FLUCONAZOLE] |  |  |  |  |  |  |  |  |  |  | 26.1 µM (≈ 7.99 µg/mL) | 10.9 µM (≈ 3.34 µg/mL) | 52.2 µM (≈ 16 µg/mL) | 836 µM (≈ 256 µg/mL) |  | 
COc1ccc(Cn2c(-c3cc(OC)c(O)c4c3CC3c5cc6c(cc5CCN3C4)OCO6)nc3ccccc32)cc1 (stereo unspecified) | 57 µM (≈ 32 µg/mL) | 19 µM (≈ 10.7 µg/mL) | 57 µM (≈ 32 µg/mL) | 47.5 µM (≈ 26.7 µg/mL) | 38 µM (≈ 21.3 µg/mL) | 95 µM (≈ 53.4 µg/mL) | 57 µM (≈ 32 µg/mL) | 38 µM (≈ 21.3 µg/mL) | 47.5 µM (≈ 26.7 µg/mL) | 47.5 µM (≈ 26.7 µg/mL) | 57 µM (≈ 32 µg/mL) | 57 µM (≈ 32 µg/mL) | 38 µM (≈ 21.3 µg/mL) | 23.8 µM (≈ 13.4 µg/mL) | 38 µM (≈ 21.3 µg/mL) | 
